Experimental data of several laboratories.
Lines come from different studies, so protocols differ.
Target: Phosphorylase b kinase gamma catalytic chain, skeletal muscle/heart isoform (PHKG1, Homo sapiens, UniProt Q16816)

O=C(Nc1cnn(-c2csc(C(=O)NC3COC3)c2)c1)Nc1c(F)cccc1Cl
remaining activity (enzyme activity; inhibitor; 5 µM): 91.2%

c1ccc(CNc2nc(N3CCOc4ccccc43)nc3c2CCCC3)cc1
inhibition (target engagement in cells; inhibitor; chemoproteomics; 20 mM): 2%

Cc1c(C(=O)O)cc(-c2ccc(C3CCNCC3)cc2)c2ccc(-c3ccc(C(F)(F)F)cc3)cc12
remaining binding (cell-free assay; competition with immobilised ligand; 1 µM): 100%

COc1cccc2c(NCc3ccccc3)nc(-n3c(N)nc4ccccc43)nc12
inhibition (target engagement in cells; inhibitor; chemoproteomics; 20 mM): 6.1%

CS(=O)(=O)c1cc(C2(NC(=O)c3cncc4c3cnn4-c3ccc(F)cc3)CC2)ccn1
remaining binding (cell-free assay; competition with immobilised ligand; 1 µM): 78%

Cn1c(=O)n(-c2ccc(C(C)(C)C#N)cc2)c2c3cc(-c4cnc5ccccc5c4)ccc3ncc21
remaining activity (enzyme activity; inhibitor; 10 µM): 95%

Cc1sc(C(=O)NC2COC2)cc1-n1cc(NC(=O)Nc2c(F)cccc2Cl)cn1
remaining activity (enzyme activity; inhibitor; 10 µM): 84%

COc1cc2ncnc(Nc3ccc(Oc4ccccc4)c(C)c3C)c2cc1OC
inhibition (enzyme activity; inhibitor; 1 µM): 2%

Cc1ccc(C(=O)NCc2ccsc2)cc1C#Cc1cn(C(C)C)c2ncnc(N)c12
activity vs control (enzyme activity; inhibitor; 1 µM): 107%

Oc1cccc(-c2nc(N3CCOCC3)c3oc4ncccc4c3n2)c1
remaining activity (enzyme activity; inhibitor; 10 µM): 84%

Nc1nc(Nc2ccccc2)sc1C(=O)c1c(F)cccc1F
remaining activity (enzyme activity; inhibitor; 10 µM): 88%

COc1cccc(CNC(=O)c2nc3scc(COCc4ccc(C(=O)O)cc4)c3c(=O)[nH]2)c1
remaining binding (cell-free assay; competition with immobilised ligand; 1 µM): 100%

CC(C)(C)c1nc2c(s1)c1nc(N)ncc1c1ccc(NS(=O)(=O)c3c(F)cccc3F)c(F)c12
remaining activity (enzyme activity; inhibitor; radiometric; 1 µM): 98%

NS(=O)(=O)c1cc(NC(=O)Cc2ccccc2)ccc1Oc1cccc(Cl)c1
remaining binding (cell-free assay; competition with immobilised ligand; 1 µM): 87%

N#CCCc1ccc2c(c1)-c1[nH]c3ccc([N+](=O)[O-])cc3c1CC(=O)N2
remaining signal (cell-free assay; 0.5 µM): 7.72%

O=C(Nc1cnc(Oc2ccc(F)cc2)nc1)N1CCc2ncccc2[C@@H]1c1ccc(F)cc1
remaining binding (cell-free assay; competition with immobilised ligand; 1 µM): 100%

O=C1Nc2ccc(Cl)cc2C1=Cc1cc(Cl)c(O)c(Cl)c1
remaining signal (cell-free assay; 0.5 µM): 86.4%

CN(C)C(=O)Cn1cc(-c2nc([C@@](C)(c3ccc(-c4cnc(N)nc4)cc3)C3CC3)no2)cn1
remaining binding (cell-free assay; competition with immobilised ligand; 1 µM): 77%

CN1CC(Oc2cnc(C#N)cc2-c2ccn3nc(NC(=O)C4CC4)cc3c2)C1
inhibition (enzyme activity; inhibitor; 1 µM): 8%

CC/C(=N\NC(=O)NCc1cccc(O)c1)c1ccc(O)c(C)c1O
inhibition (enzyme activity; inhibitor; 0.1 µM): -1.8%
